# This is a sample that favours compounds with a hit; in the whole collection about 1.8% have one here.
# UHRF1 binding – human UHRF1 methylated DNA binding inhibitors | UHRF1 binding to methylated oligo, TR-FRET | 370,000 tested, 0.75% active | Q96T88 | inhibition, % at 4.4 µM; in the data active = inhibition above about 21%;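 note: UHRF1 SRA domain binding a hemimethylated CpG hairpin DNA probe; 0% = median of test compound wells and 100% = reference inhibitor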
# NSD2 inh – NSD2 (human) methyltransferase inhibition | O96028 | NSD2 peptide methylation, AlphaScreen, 120 min | inhibition, % at 12.5 µM | 310,000 tested, 0.54% active | AID 743445; in the data active = inhibition above about 50%
# TDP2 absorb – TDP2 (human) inhibition, absorbance primary screen; O95551; recombinant TDP2, T5PNP hydrolysis, p-nitrophenol absorbance 415 nm; inhibition, % at 12.8 µM; 370,000 tested, 0.34% active;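 active = inhibition above the mean of all tested compounds plus 3 SD, set per campaign, cut at about 25% in these data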;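 note: 0% = DMSO with enzyme and 100% = buffer with substrate but no TDP2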
# Target sequence (O95551 whole entry, looked up): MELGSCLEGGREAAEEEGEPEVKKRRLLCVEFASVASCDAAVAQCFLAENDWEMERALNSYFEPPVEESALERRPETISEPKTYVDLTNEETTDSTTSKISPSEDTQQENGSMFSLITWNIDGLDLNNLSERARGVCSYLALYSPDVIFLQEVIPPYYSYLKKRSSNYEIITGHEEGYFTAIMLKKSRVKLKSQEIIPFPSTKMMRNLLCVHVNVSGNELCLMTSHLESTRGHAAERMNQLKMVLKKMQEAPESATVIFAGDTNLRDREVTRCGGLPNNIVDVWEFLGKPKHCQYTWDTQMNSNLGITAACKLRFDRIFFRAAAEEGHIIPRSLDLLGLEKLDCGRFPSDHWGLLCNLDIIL
#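 Test system: human TDP2 enzyme; Input: 120 nM TDP2 per well; Buffer or medium: Mg2+-containing Tris-HCl buffer, pH 7.5; Reagent: 5 mM T5PNP; Dosing: 12.8 µM single point, 1% DMSO; Incubation: reaction 2 h, 37 °C; Detection: p-Nitrophenol epi absorbance; Read-out: % inhibition relative to enzyme-containing and enzyme-free wells; Replicates: single well per compound.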
# CASP6 VEID inh – caspase-6 (human) enzyme inhibition | purified caspase-6, Z-VEID-R110 cleavage fluorescence | inhibition, % at 12.5 µM | 350,000 tested, 0.53% active;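 active = mean inhibition across replicates at least about 35%, with every replicate also reaching that limit, limit read from the data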;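 note: 0% = median of neutral control wells and 100% = no fluorescence left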
# MBD2 inh – blocks human MBD2 binding to methylated DNA | Q9UBB5 | TR-FRET, MBD2 binding to methylated oligonucleotide | inhibition, % at 4.4 µM | 370,000 tested, 0.31% active | AID 686964; in the data active = inhibition above about 13%
# LEDGF integ inh – blocks HIV-1 LEDGF/p75-dependent DNA integration; TR-FRET IN-LEDGF/p75 DNA integration, Eu/Cy5; inhibition, % at 3.7 µM; 370,000 tested, 0.64% active;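 active = inhibition above the screen-wide mean plus 3 SD, cut at about 13% in these data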;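 note: signal is the Cy5 over europium emission ratio at 671 and 618 nm; 0% = plate median of compound wells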
# Alpha artifact – AlphaScreen assay artifact in NSD2 counter-screen; shares compounds with NSD2 inh; AlphaScreen artifact counterscreen, preloaded methylated H4 peptide; AC35, µM (series often up to 10 µM), for the others: top-dose activity change, negative = signal loss; 1,500 tested, 9.4% active; call rule not given here
# Starred values were filed as active, the others as inactive; · = no result shown.
SMILES,UHRF1 binding,NSD2 inh,TDP2 absorb,CASP6 VEID inh,MBD2 inh,LEDGF integ inh,Alpha artifact
CN1c2ccc(Br)cc2[C@@H]2[C@@H](CCN2C(=O)C2CCCCC2)[C@@H]1CO,·,·,·,2.5,·,·,·
Cc1cccc(CSC2=NCCN2C(=O)c2ccc(S(=O)(=O)N(C)C)cc2)c1,0.6,-1.6,1.0,-2.9,0.9,-2.7,·
CN(C1=C(NC(=O)c2ccccc2)C(=O)c2ccccc2C1=O)C1CCS(=O)(=O)C1 (stereo not drawn),-9.5,108.8*,32.5*,77.5*,-11.8,11.2,-2.7%
Nc1nonc1C(=O)N/N=C/c1cc2c(cc1[N+](=O)[O-])OCO2,-3.2,112.8*,9.3,0.0,-2.4,1.6,-1.0%
CN1c2ccccc2N(C)C1(C)c1ccccc1,3.1,54.1*,10.2,25.8,0.0,6.6,-17.2%
O=C(COC(=O)CSc1ccc(Br)cc1)NCc1ccco1,-2.5,1.4,10.1,-47.0,0.6,1.9,·
O=C(NC12CC3CC(CC(C3)C1)C2)c1ccc(-c2ccc(Cl)cc2)o1,-5.5,-4.2,3.5,-5.3,4.1,-1.3,·
C[C@@H]1CN([C@H](C)CO)C(=O)c2cc(NC(=O)Cc3ccccc3)ccc2O[C@@H](C)CCCCO[C@@H]1CN(C)C(=O)C1CCCCC1,·,·,·,-0.3,·,·,·
CCCCC(=O)NC(=S)Nc1ccccc1C(=O)Nc1ccccc1,-1.2,2.9,-7.1,·,-3.9,-3.5,·
CCN(CC)CCCNc1nc(CN2CCOCC2)nc2sc3c(c12)CCC3,0.7,54.3*,-16.3,-10.8,1.6,-8.8,2.9%
O=S(=O)(c1ccc(-c2ccon2)s1)N1CCN(CCN2CCOCC2)CC1,-0.6,1.8,-2.0,-3.6,-3.0,-4.0,·
COc1ccc2c(c1)Cc1sc(NC(=O)c3cccs3)nc1-2,-8.5,78.2*,15.8,·,-4.9,1.2,-1.7%
CCC(=O)N(C)C[C@@H]1Oc2cc(C#Cc3ccncc3)ccc2S(=O)(=O)N([C@@H](C)CO)C[C@H]1C,·,·,·,2.3,·,·,·
O=C(c1ccccc1)c1cc2ccccc2oc1=O,0.5,113.2*,-14.6,·,-1.4,2.6,-0.3%
O=S(=O)(N[C@@H]1CC[C@H](CCn2cc(-c3cccc(F)c3)nn2)O[C@@H]1CO)c1ccc(F)cc1,·,·,·,-2.7,·,·,·
CCOc1ccccc1N1CCN(C/C=C/c2ccc(N(C)C)cc2)CC1,1.7,68.9*,-2.8,·,-5.1,0.7,9.17µM*
CC(=O)c1c(C)[nH]c(C(=O)CSc2nnc(-c3cccs3)n2Cc2ccccc2)c1C,11.6,-1.2,6.8,·,1.5,1.9,·
COc1ccccc1NC(=O)N[C@H]1C=C[C@@H](CC(=O)NCc2ccc(Cl)c(Cl)c2)O[C@@H]1CO,·,·,·,-0.7,·,·,·
C=CCN1C(=O)/C(=C/c2ccc(O)c(OC)c2)S/C1=N/c1nccs1,-1.8,-1.5,-14.3,·,0.8,-1.9,·
COc1ccc(C2CC(c3ccc(Cl)cc3)=NN2C(C)=O)cc1 (stereo not drawn),4.8,54.5*,-10.8,5.3,2.1,-5.6,-4.2%
C[C@@H]1CN([C@H](C)CO)C(=O)c2cccc(NC(=O)C3CC3)c2O[C@H]1CN(C)S(=O)(=O)c1ccccc1,·,·,·,0.4,·,·,·
CCC(=O)N1C[C@H](C)[C@@H](OC)CN(C)C(=O)c2ccc(NC(=O)Nc3ccccc3)cc2OC[C@H]1C,·,·,·,0.2,·,·,·
COC(=O)C1CN(Cc2cn(Cc3ccc(C)cc3)nn2)CCS(=O)(=O)N1Cc1ccccc1 (stereo not drawn),11.2,·,-9.6,·,5.0,3.6,·
CC[n+]1c(/C=C/c2c[nH]c3ccccc23)ccc2cc(C)ccc21,-91.1,107.9*,5.2,-10.9,-33.7,1.3,-15.2%
COC(=O)c1sc(S(=O)(=O)NCCCN(C)C)c(C(=O)OC)c1C,0.8,1.0,9.7,-2.2,3.0,-5.7,·
SMILES,UHRF1 binding,NSD2 inh,TDP2 absorb,CASP6 VEID inh,MBD2 inh,LEDGF integ inh,Alpha artifact
COc1ccc(NC(=O)N(C)C[C@@H]2Oc3ccc(NC(=O)c4ccncc4)cc3C(=O)N([C@H](C)CO)C[C@H]2C)cc1,·,·,·,0.3,·,·,·
CCOc1ccccc1NC(=O)C1CCCN1C(=O)c1cccs1 (stereo not drawn),3.6,108.3*,-17.3,-3.0,-4.6,6.3,-6.0%
Cc1c(CN(C)C)c2c(n1Cc1ccccc1)C(=O)c1ccccc1-2,-10.7,92.7*,7.0,·,-15.9,1.9,5.73µM*
Cn1nc2c(c1C(=O)N1CCCC(C(=O)c3cc(F)ccc3F)C1)CCCC2 (stereo not drawn),0.8,-0.5,1.4,-3.0,2.0,-0.3,·
COc1ccc2ccccc2c1C1CC(=O)N2CN(C)CSC2=C1C#N (stereo not drawn),-4.8,88.7*,16.4,27.0,-3.4,7.1,-6.6%
CC(=O)c1ccc(NC(=S)NCCc2cccc(Cl)c2)cc1,0.5,53.4*,4.5,2.5,1.7,-4.4,-1.8%
COc1ccc(NC(=O)N[C@H]2CC[C@@H](CC(=O)NCc3ccccn3)O[C@@H]2CO)cc1,·,·,·,1.6,·,·,·
O=C(Cn1cnc2c(cnn2-c2ccccc2)c1=O)OCc1ccccc1,0.9,94.9*,1.2,·,0.6,1.0,4.6%

# Screening data: PubChem BioAssay, several laboratories
